pKi: −log10 of the molar value. Activity calls are given as the source filed them. The rule behind the calls is not given here.
Tests used:
[1] = test system: Bacillus subtilis; assay: Displacement of imidazole from Bacillus subtilis NOS in presence of 50 uM H4B
[2] = test system: Bacillus subtilis; assay: Displacement of imidazole from Bacillus subtilis NOS
[3] = molecular target: T1, Nitric oxide synthase, inducible (Mus musculus, UniProt P29477); assay: Inhibition of mouse iNOS
T1 sequence (P29477 whole entry): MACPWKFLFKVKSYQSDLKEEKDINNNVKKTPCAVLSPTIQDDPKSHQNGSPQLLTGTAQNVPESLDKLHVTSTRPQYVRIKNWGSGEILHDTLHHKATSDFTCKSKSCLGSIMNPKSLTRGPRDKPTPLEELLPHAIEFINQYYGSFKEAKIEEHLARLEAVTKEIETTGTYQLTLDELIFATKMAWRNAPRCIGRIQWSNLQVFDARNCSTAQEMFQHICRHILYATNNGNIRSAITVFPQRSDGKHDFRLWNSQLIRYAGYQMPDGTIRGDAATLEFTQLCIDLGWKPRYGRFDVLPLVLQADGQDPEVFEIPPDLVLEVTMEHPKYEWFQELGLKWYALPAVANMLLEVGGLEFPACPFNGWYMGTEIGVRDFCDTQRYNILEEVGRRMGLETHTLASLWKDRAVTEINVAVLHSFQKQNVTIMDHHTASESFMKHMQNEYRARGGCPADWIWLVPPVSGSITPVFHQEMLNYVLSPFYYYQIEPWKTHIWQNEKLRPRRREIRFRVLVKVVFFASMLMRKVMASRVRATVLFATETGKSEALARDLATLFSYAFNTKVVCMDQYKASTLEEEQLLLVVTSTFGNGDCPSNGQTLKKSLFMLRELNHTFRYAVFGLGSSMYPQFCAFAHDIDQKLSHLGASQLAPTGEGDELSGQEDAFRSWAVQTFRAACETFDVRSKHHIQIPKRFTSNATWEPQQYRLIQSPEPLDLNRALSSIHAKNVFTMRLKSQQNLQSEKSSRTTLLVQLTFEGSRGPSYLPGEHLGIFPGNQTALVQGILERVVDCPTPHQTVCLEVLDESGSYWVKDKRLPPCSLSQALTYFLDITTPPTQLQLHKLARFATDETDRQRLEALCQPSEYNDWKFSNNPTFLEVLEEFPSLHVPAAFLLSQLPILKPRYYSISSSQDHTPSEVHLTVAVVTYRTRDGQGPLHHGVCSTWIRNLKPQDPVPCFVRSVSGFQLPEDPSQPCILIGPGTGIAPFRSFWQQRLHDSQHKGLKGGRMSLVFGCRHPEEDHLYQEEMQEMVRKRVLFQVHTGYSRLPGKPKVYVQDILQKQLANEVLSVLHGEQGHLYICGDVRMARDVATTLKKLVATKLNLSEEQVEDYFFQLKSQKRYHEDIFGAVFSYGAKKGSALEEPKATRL

[4] = test system: Bacillus subtilis; assay: Inhibition of NADPH-dependent Bacillus subtilis NOS using bBiDomain and Escherichia coli flavodoxin reductase YumC assessed as nitrite level at 300 uM by Griess reaction; set-up: Activity: scale not given: the % may be the effect or the level left
How it was run: (§1)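 bBiDomain with the flavodoxin reductase YumC, NADPH-driven, 50 μM H4B included. Inhibitor tested over a range of concentrations. Nitrite measured at a single time point.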

[5] = test system: Bacillus subtilis; assay: Inhibition of NADPH-dependent Bacillus subtilis NOS using bBiDomain and Escherichia coli flavodoxin reductase YumC assessed as nitrite level up to 800 uM by Griess reaction; how it was run: as §1
[6] = molecular target: T2, Nitric oxide synthase 3 (Bos taurus, UniProt P29473); assay: Inhibition of bovine eNOS
T2 sequence (P29473 whole entry): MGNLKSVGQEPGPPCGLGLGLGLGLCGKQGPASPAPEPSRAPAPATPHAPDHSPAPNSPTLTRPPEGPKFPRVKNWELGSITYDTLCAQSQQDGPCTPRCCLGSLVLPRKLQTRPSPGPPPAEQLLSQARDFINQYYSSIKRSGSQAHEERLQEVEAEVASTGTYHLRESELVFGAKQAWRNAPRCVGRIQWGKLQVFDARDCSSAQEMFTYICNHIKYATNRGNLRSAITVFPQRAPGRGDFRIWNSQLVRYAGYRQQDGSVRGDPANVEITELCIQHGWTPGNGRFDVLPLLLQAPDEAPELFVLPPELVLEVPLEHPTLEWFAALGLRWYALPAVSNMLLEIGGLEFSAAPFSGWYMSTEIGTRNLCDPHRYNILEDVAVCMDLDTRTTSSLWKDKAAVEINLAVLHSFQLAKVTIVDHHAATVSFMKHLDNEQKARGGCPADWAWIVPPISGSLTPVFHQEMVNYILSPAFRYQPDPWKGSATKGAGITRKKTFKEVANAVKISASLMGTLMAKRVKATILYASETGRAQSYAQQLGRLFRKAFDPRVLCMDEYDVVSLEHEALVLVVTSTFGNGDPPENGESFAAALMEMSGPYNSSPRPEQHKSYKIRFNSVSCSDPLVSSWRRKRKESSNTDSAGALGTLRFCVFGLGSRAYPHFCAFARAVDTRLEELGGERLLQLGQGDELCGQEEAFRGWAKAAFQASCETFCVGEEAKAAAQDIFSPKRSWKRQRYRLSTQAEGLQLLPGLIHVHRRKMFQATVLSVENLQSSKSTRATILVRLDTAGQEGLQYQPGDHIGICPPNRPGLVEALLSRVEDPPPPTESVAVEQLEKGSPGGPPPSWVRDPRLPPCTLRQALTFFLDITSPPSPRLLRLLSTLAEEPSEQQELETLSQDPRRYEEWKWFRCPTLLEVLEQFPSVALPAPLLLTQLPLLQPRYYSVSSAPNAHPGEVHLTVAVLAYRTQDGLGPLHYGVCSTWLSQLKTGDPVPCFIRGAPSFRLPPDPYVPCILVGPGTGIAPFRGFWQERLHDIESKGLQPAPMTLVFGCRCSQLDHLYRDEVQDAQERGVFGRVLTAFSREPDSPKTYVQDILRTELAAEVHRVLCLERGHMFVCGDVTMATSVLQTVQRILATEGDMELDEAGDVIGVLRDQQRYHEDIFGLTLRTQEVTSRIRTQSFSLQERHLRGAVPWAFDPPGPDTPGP

[7] = molecular target: Nitric oxide synthase 1 (Rattus norvegicus, UniProt P29476); assay: Inhibition of rat nNOS
[8] = test system: Bacillus subtilis; assay: Antibacterial activity against delta nos Bacillus subtilis assessed as bacterial growth up to 800 uM measured after overnight incubation relative to control; assay type: functional; settings: in the assay text read “at 500 uM” for “up to 800 uM”
How it was run: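 WT (ATCC 23857) and Δnos strains grown to OD600 ≈ 1.0, diluted to OD600 0.6 in LB, then mixed with M9 minimal media with or without NOS inhibitor (final 500 μM) and/or acriflavine (final 800 μM). 30 min at 30 °C, serially diluted, plated on LB agar + 0.5% glucose, overnight at 37 °C. CFU counted; percent survival relative to untreated cells.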

Chain of Nitric oxide synthase 1 (P29476 whole entry): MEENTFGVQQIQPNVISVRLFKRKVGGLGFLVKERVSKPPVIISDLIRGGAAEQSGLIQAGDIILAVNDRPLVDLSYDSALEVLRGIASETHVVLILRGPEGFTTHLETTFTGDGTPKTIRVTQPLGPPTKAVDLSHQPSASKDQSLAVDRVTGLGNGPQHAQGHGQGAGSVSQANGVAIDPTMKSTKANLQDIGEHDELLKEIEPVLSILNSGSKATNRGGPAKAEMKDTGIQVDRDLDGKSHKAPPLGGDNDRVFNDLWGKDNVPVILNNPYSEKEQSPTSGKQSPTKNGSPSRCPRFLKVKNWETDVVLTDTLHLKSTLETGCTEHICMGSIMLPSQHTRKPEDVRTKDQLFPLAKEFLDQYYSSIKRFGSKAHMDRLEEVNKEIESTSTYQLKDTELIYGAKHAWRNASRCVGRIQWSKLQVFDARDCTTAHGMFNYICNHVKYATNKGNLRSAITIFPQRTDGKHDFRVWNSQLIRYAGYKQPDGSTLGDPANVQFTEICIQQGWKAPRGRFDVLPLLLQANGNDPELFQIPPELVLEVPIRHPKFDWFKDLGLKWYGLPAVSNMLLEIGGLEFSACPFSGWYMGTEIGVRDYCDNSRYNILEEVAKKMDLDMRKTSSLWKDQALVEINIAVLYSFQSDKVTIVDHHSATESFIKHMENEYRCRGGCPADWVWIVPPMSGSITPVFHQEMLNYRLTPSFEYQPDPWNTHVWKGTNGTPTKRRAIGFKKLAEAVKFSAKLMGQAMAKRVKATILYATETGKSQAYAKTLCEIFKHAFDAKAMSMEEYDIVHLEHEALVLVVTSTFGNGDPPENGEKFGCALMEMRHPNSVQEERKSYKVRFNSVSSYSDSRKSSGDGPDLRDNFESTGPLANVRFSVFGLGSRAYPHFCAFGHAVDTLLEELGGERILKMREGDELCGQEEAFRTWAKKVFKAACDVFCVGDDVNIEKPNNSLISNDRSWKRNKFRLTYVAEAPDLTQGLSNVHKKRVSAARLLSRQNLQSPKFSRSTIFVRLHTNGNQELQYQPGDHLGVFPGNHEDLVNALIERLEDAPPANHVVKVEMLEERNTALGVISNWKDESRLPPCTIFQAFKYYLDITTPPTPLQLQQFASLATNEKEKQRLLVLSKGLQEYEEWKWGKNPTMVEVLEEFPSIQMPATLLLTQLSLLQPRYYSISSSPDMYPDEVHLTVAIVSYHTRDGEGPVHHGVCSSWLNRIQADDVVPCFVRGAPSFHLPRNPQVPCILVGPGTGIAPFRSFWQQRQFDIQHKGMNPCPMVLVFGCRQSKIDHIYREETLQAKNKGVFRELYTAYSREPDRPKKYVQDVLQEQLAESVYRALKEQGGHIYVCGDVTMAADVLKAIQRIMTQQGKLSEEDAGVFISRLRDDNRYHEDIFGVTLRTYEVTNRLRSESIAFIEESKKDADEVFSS

SMILES | Ks [1] [µM] | Ks [2] [µM] | pKi [3] | inhibition [4] | inhibition [5] | pKi [6] | pKi [7] | Activity [4] [%] | inhibition (INH) [8] [%]
N=C(NO)NCCC[C@H](N)C(=O)O | 1.9 | 3.2 | – | – | – | – | – | – | –
CNc1cc(C)cc(CCc2cc(C#N)cc(CCc3cc(C)cc(N)n3)c2)n1 | 19 | 12 | 4.84 | Active | Active | 4.93 | 6.71 | – | –
Cc1cc(N)nc(CCc2cc(N)cc(CCc3cc(C)cc(N)n3)c2)c1 | 1.9 | 0.91 | – | – | Active | – | – | 49.2 | 36
Cc1cc(N)nc(CCc2cc(CCCN)cc(CCc3cc(C)cc(N)n3)c2)c1 | 19 | 16 | – | Active | Active | – | – | – | –
Cc1cc(N)nc(CCc2cc(CN)cc(CCc3cc(C)cc(N)n3)c2)c1 | 47 | 15 | – | Active | Active | – | – | – | –

More lines, main results first:

Ks [1] [µM] | Ks [2] [µM] | pKi [3] | inhibition [4] | inhibition [5] | pKi [6] | pKi [7] | Activity [4] [%] | SMILES | inhibition (INH) [8] [%]
– | – | 4.89 | Active | Active | 5.81 | 5.90 | – | Cc1cc(N)nc(CCc2cc(C#N)cc(NCCc3ccccn3)c2)c1 | –
– | – | – | Active | Active | – | – | – | N=C(Nc1cccc(OCC(O)c2cccc(NC(=N)c3cccs3)c2)c1)c1cccs1 (stereo not given) | –
12 | 10 | 5.15 | Active | Active | – | 6.66 | – | Cc1cc(N)nc(CCc2cc(CN)cc(CCc3ccc4cc[nH]c4n3)c2)c1 | –
